Source: ChEMBL document CHEMBL1154157, “Synthesis, structure and structure-activity relationship analysis of 3-tert-butoxycarbonyl-2-arylthiazolidine-4-carboxylic acid derivatives as potential antibacterial agents” (Eur J Med Chem, 2009)
In brackets after ≈: the same amount, converted by molar mass.

Tests used:
Assay type in all cases: functional, organism-based
Pseudomonas aeruginosa = test: Antibacterial activity against Pseudomonas aeruginosa ATCC 13525 after 24 hrs by MTT method; conditions: ATCC 13525, 24 h
Summary of the method: (§1)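 Broth assay in Mueller-Hinton liquid medium. Compounds dissolved in DMSO (stock 50 μg/mL) and serially diluted into the medium. Inoculum approx. 10^5 cfu/mL, incubated 37 °C for 24 h. Afterwards MTT (2 mg/mL in 0.01 mol/L PBS, pH 7.4) added, 4-5 h at room temperature. Dye extracted with isopropanol containing 5% 1 mol/L HCl for 12 h, OD read at 570 nm. IC50 derived colorimetrically.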

Escherichia coli = test: Antibacterial activity against Escherichia coli ATCC 35218 after 24 hrs by MTT method; conditions: ATCC 35218, 24 h; summary of the method: as §1
Bacillus subtilis = test: Antibacterial activity against Bacillus subtilis ATCC 6633 after 24 hrs by MTT method; conditions: ATCC 6633, 24 h; summary of the method: as §1
Staphylococcus aureus = test: Antibacterial activity against Staphylococcus aureus ATCC 6538 after 24 hrs by MTT method; conditions: ATCC 6538, 24 h; summary of the method: as §1

Row | Compound | IC50 (Pseudomonas aeruginosa) | IC50 (Escherichia coli) | IC50 (Bacillus subtilis) | IC50 (Staphylococcus aureus)
1 | CC1(C)S[C@@H]2[C@H](NC(=O)Cc3ccccc3)C(=O)N2[C@H]1C(=O)O [PENICILLIN G] | 6.25 µg/mL (≈ 18.7 µM) | 6.25 µg/mL (≈ 18.7 µM) | 1.56 µg/mL (≈ 4.67 µM) | 1.56 µg/mL (≈ 4.67 µM)
2 | O=C(O)[C@@H]1CSC(c2cc(F)ccc2O)N1 (mixture of isomers) | 1.56 µg/mL | 12.5 µg/mL | 3.12 µg/mL | 6.25 µg/mL
3 | O=C(O)[C@@H]1CSC(c2cc(Br)cc(Br)c2O)N1 (mixture of isomers) | 25 µg/mL | 12.5 µg/mL | 12.5 µg/mL | > 50 µg/mL
4 | CC(C)(C)OC(=O)N1C(c2cc(Br)cc(Br)c2O)SC[C@H]1C(=O)O (mixture of isomers) | 0.39 µg/mL | 0.78 µg/mL | 3.12 µg/mL | 1.56 µg/mL
5 | CC(C)(C)OC(=O)N1C(c2cc(Cl)ccc2O)SC[C@H]1C(=O)O (mixture of isomers) | 0.39 µg/mL | 1.56 µg/mL | 1.56 µg/mL | 1.56 µg/mL
6 | CC(C)(C)OC(=O)N1C(c2cc(C(C)(C)C)c(O)c(C(C)(C)C)c2)SC[C@H]1C(=O)O (mixture of isomers) | 0.39 µg/mL | 0.69 µg/mL | 0.39 µg/mL | 1.56 µg/mL
7 | NC[C@H]1O[C@H](O[C@H]2[C@H](O)[C@@H](O[C@H]3O[C@H](CO)[C@@H](O)[C@H](N)[C@H]3O)[C@H](N)C[C@@H]2N)[C@H](N)[C@@H](O)[C@@H]1O [BEKANAMYCIN] | 3.12 µg/mL (≈ 6.46 µM) | 3.12 µg/mL (≈ 6.46 µM) | 0.39 µg/mL (≈ 0.807 µM) | 1.56 µg/mL (≈ 3.23 µM)
8 | O=C(O)[C@@H]1CSC(c2cc(Br)ccc2O)N1 (mixture of isomers) | 6.25 µg/mL | 25 µg/mL | 12.5 µg/mL | 12.5 µg/mL
9 | CC(C)(C)OC(=O)N1C(c2ccccc2)SC[C@H]1C(=O)O (mixture of isomers) | 0.78 µg/mL | 0.39 µg/mL | 3.12 µg/mL | 0.78 µg/mL
10 | CC(C)(C)OC(=O)N1C(c2cc(Br)ccc2O)SC[C@H]1C(=O)O (mixture of isomers) | 0.78 µg/mL | 1.56 µg/mL | 1.56 µg/mL | 1.56 µg/mL
11 | O=C(O)[C@@H]1CSC(c2cc(Cl)ccc2O)N1 (mixture of isomers) | 3.12 µg/mL | 12.5 µg/mL | 12.5 µg/mL | 6.25 µg/mL
12 | CC(C)(C)OC(=O)N1C(c2ccc(Br)cc2)SC[C@H]1C(=O)O (mixture of isomers) | 0.39 µg/mL | 0.39 µg/mL | 3.12 µg/mL | 3.12 µg/mL
13 | COc1ccc(C2SC[C@@H](C(=O)O)N2C(=O)OC(C)(C)C)cc1 (mixture of isomers) | 0.39 µg/mL | 0.78 µg/mL | 3.12 µg/mL | 1.56 µg/mL
14 | CC(C)(C)c1cc(C2N[C@H](C(=O)O)CS2)cc(C(C)(C)C)c1O (mixture of isomers) | 25 µg/mL | 25 µg/mL | 25 µg/mL | 12.5 µg/mL
15 | O=C(O)[C@@H]1CSC(c2ccccc2)N1 (mixture of isomers) | > 50 µg/mL | 25 µg/mL | 3.12 µg/mL | 12.5 µg/mL
16 | COc1ccc(C2N[C@H](C(=O)O)CS2)cc1 (mixture of isomers) | > 50 µg/mL | > 50 µg/mL | 12.5 µg/mL | 25 µg/mL
17 | CC(C)(C)OC(=O)N1C(c2ccc(O)cc2)SC[C@H]1C(=O)O (mixture of isomers) | 0.39 µg/mL | 0.78 µg/mL | 0.39 µg/mL | 3.12 µg/mL
18 | CC(C)(C)OC(=O)N1C(c2cc(F)ccc2O)SC[C@H]1C(=O)O (mixture of isomers) | 0.195 µg/mL | 0.78 µg/mL | 0.39 µg/mL | 0.39 µg/mL
19 | O=C(O)[C@@H]1CSC(c2ccc(O)cc2)N1 (mixture of isomers) | 25 µg/mL | > 50 µg/mL | 25 µg/mL | > 50 µg/mL
